Results from ChEMBL document CHEMBL4513216, “Probing the Open Global Health Chemical Diversity Library for Multistage-Active Starting Points for Next-Generation Antimalarials” (ACS Infect Dis, 2020).

Test: Toxicity liver stage against HepG2, at 10uM
Assay type: cell-based
Parameters: test concentration 10 uM, cell line HepG2-A16-CD81EGFP
Conditions: human, HepG2-A16-CD81EGFP cells; read-out: INHIBITION
How it was run: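 Uninfected HepG2-A16-CD81EGFP cells, 3 × 10^3 per well, 1536-well, plated on prespotted compound at 10 μM final, parasite-free screening media added to match infected plates; puromycin 10 μM positive, DMSO 0.5% negative; run in parallel with 48 h PbLuc assay at 37 °C, 5% CO2; viability by CellTiter-Glo luminescence, normalized to controls.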

| Compound | cytotoxicity at 10 µM |
| --- | --- |
| CC1CCN(S(=O)(=O)N2CCc3sccc3C2)CC1 | -30.8% |
| CN1Cc2nc[nH]c2C[C@H]1C(=O)NC1CCCCC1 | 0.0515% |
| NC(=O)CN1C(=O)CO[C@H]2CN(Cc3ccccc3)C[C@H]21 | 0.67% |
| CCCc1nnsc1C(=O)NCC(O)c1cccs1 (stereo not drawn) | 4.15% |
| CCOc1ccccc1NC(=O)NCCc1ccoc1 | -1.18% |
| c1cc(CN2CCC3(CC2)COC(COCC2CC2)C3)cs1 (stereo not drawn) | -0.272% |
| O=C(C1CCOC1)N1CCC2(CC1)COC2 (stereo not drawn) | 3.06% |
| Cc1ccc2c(c1)C1(CCN(S(C)(=O)=O)CC1)CN2C(=O)N(C)C | -121% |
| O=C([C@H]1C[C@H]2OCC[C@H]2N(C(=O)c2ccnnc2)C1)N1CCCCO1 | 4% |
| COC[C@H]1CCC[C@]12CN(Cc1cccc(C)n1)CCO2 | 2.23% |
| CCS(=O)(=O)N1CCc2cc(C(=O)NC)c(N(C)C)nc2CC1 | -141% |
| Cc1nn(C)c2cn(CC(=O)NC3CCSCC3)nc12 | 0.243% |
| CCn1ncc2c(C(F)(F)F)cc(-c3cnn(C)c3)nc21 | 3.67% |
| CC(C)n1cc(N2CC(C(=O)N3CCCC3)CC2=O)cn1 (stereo not drawn) | 3.79% |
| CN(C)CC1(O)CCN(C(=O)Cc2ccc3c(c2)CCC3)C1 (stereo not drawn) | -7.84% |
| Cc1cc(Nc2cnccn2)cc(C2CCCNC2)n1 (stereo not drawn) | 4.75% |
| COCCNC(=O)C(C)n1nc(-c2ccc(C)o2)cc(N)c1=O (stereo not drawn) | 1.26% |
| CN(c1cccnn1)[C@@H]1CC[C@@H]2CN(Cc3ccccc3C(=O)O)C[C@@H]21 | 7.43% |
| Cc1ccc(C2CCCN(S(=O)(=O)N3CCOCC3)C2)nc1 (stereo not drawn) | 4.25% |
| Cc1ccc(S(=O)(=O)N2C[C@H]3C[C@H](NC(=O)C(C)C)[C@H]3C2)cc1 | -4.59% |
| CC1CCCN(Cc2c(C3CC3)[nH]c3ncccc23)C1 (stereo not drawn) | -34.1% |
| CNC(=O)C1(c2cnccn2)CCCN1C(=O)c1ncccc1C (stereo not drawn) | 4.22% |
| COc1ccc(Cn2cc(C(C)O)nn2)cc1 (stereo not drawn) | 16.9% |

| Compound | cytotoxicity at 10 µM |
| --- | --- |
| Cc1nc(C2CCN(S(=O)(=O)c3ccc4c(c3)CCO4)CC2)n[nH]1 | -8.91% |
| N#Cc1ccc(CS(=O)(=O)NC(=O)c2ccc3c(c2)COC3)cc1 | 3.65% |
| COc1ccccc1CC(NC(=O)N1CCOCC1)C(C)C (stereo not drawn) | 4.29% |
| Cc1nc(C(C)(C)NCc2ncc(C(C)C)o2)sc1C | 6.32% |
| O=C1CCC(=O)N1CCn1nnc(-c2ccc(Br)cc2)n1 | 4.26% |
| CS(=O)(=O)N1CCC(CNc2c(Cl)cccc2C#N)CC1 | -6.67% |
| N#CC1COCCN1C(=O)c1ccc2[nH]ccc2c1 (stereo not drawn) | 14.4% |
| COC(=O)c1ccc(NC(C)c2ccc3c(c2)CCC(=O)N3)nn1 (stereo not drawn) | 2.52% |
| CCn1ccnc1CN1CCN(C(C)C(=O)NCC(F)(F)F)CC1 (stereo not drawn) | 9.73% |
| CC(CC(=O)c1ccco1)NC(=O)c1ccon1 (stereo not drawn) | -17.9% |
| Cc1cccn2cc(CNS(=O)(=O)N3CCOCC3)nc12 | -6.6% |
| COc1ccc(NC(=O)N2CCC(CSC)C2)cc1C (stereo not drawn) | 3.36% |
| Cc1cccc(C2(C(=O)NCC3CN(C)CCO3)CC2)c1 (stereo not drawn) | -7.45% |
| Cc1noc(C)c1CNC(C)c1ccc(S(=O)(=O)N(C)C)cc1 (stereo not drawn) | 2.47% |
| CC(Nc1ccc(CN2CCCC2=O)cc1)c1ccc(C#N)cc1 (stereo not drawn) | 6.29% |
| COc1cc2c(cc1OC)CCN(C(=O)Cn1nc(C)cc1C)CC2 | 2.63% |
| O=C(NCC1(C(=O)O)CCC1)c1nnn(-c2ccc(F)cc2)c1C1CC1 | -14.8% |
| CC(C)(C)OC(=O)NCCNC(=O)c1cnc(-c2ccccc2)nc1 | 8.12% |
| COc1c(CNC2CCOc3c(F)cccc32)c(C)nn1C (stereo not drawn) | 7.5% |
| NS(=O)(=O)CCNC(=O)C1(c2ccccc2)CC1 | -0.18% |
| CC(C)C1CN(C(=O)c2ccncc2)CCS1 (stereo not drawn) | 9.72% |
| O=C(COc1cccc2c1CCC2=O)NCC(F)(F)F | -8.74% |
| CCn1cnnc1C1CCN(C(=O)c2cccc(-n3cccc3)c2)CC1 | 4.56% |

| Compound | cytotoxicity at 10 µM |
| --- | --- |
| Cc1nc(CCNC(=O)Nc2cc(C(F)(F)F)c[nH]c2=O)cs1 | 0.614% |
| CCN(CC1CCOC1)C(=O)c1ccc(-c2ccsc2)nc1C (stereo not drawn) | 6.39% |
| O=C(CN1CCCC1Cn1cncn1)Nc1ccnn1C1CCCC1 (stereo not drawn) | -1.07% |
| Cc1cc(NCC(=O)N(C)C)c(C(N)=O)cc1F | -2.64% |
| CC(O)CN(c1ccccc1)S(=O)(=O)c1cc(C(=O)O)cc2c1CCC2 (stereo not drawn) | 11.1% |
| CC1CCCCN1C(=O)c1ccc(Br)s1 (stereo not drawn) | -8.21% |
| Cn1ccnc1-c1noc(NCc2ccc(Br)cc2)n1 | -4.32% |
| NC(=O)C1CCCN1C1CCN(C(=O)c2ccc3c(c2)OCO3)CC1 (stereo not drawn) | 1.59% |
| O=C1CCC(=O)N1CCN1CCC(=Cc2ccccc2)CC1 | 8.82% |
| CC(C)(CNC(=O)CSc1nnnn1C1CC1)c1ccccc1F | 13.4% |
| COCCNC(=O)NC1(c2ccccc2F)CC1 | -0.421% |
| CCCNC(=O)C(C)Nc1ccn(Cc2ccccn2)n1 (stereo not drawn) | -5.95% |
| CC(=O)N(Cc1noc(C)n1)C1CCN(CC2CCCC2)C1 (stereo not drawn) | -12.3% |
| Cc1nc(CNC(=O)Nc2c(C)n[nH]c2C)cs1 | 3.51% |
| CC(C)OCCOCc1cccc(NC(=O)N2CCCC(O)C2)c1 (stereo not drawn) | -5.01% |
| COC(C)C(=O)NS(=O)(=O)c1ccc(F)c(C(F)(F)F)c1 (stereo not drawn) | -4.04% |
| CCCC(=O)NS(=O)(=O)c1ccc(C#N)c(C(F)(F)F)c1 | -12.8% |
| O=C1C(Nc2nccn3cnnc23)CCN1c1cccc(Cl)c1 (stereo not drawn) | -1.7% |
| CCN(CC)C(=O)Nc1ccc(C(=O)N(C)C)c(C)c1 | 7.52% |
| OC(CN1CCCc2cc(OC(F)F)ccc21)Cn1cccn1 (stereo not drawn) | 6.85% |
| CCN1CCCCC1C(=O)Nc1cccc(-c2nnc[nH]2)c1 (stereo not drawn) | 4.03% |
| CN(C)CCn1c(=O)oc2ccc(NC(=O)C3CCCO3)cc21 (stereo not drawn) | 0.743% |
| Cn1ccnc1CNC1CCCN(Cc2noc(C3CC3)n2)C1 (stereo not drawn) | -11.1% |

| Compound | cytotoxicity at 10 µM |
| --- | --- |
| O=C(CCc1cccc(F)c1F)N1CCN(Cc2ccco2)CC1 | -11.5% |
| Cc1nc(C)c2c(n1)CCN(C(=O)CC1CC1)CC2 | 2.34% |
| COc1cccc(C(C(=O)O)N2CCC(Cn3cccn3)CC2)c1OC (stereo not drawn) | -1.77% |
| COCCN(Cc1cnn(C)c1)CC1CCOC1 (stereo not drawn) | -8.52% |
| COc1ccccc1OC1CN(C(=O)C2CNCC(=O)N2)C1 (stereo not drawn) | 5.46% |
| Cc1n[nH]c(C)c1CC(=O)N1CCN(C)C2(CCNC(=O)CC2)C1 (stereo not drawn) | 2.65% |
| CC(=O)N1Cc2cnc(C(C)(C)C)nc2C1 | -122% |
| Cc1nn(C)c2nc(NCCN3CCCC(C(N)=O)C3)sc12 (stereo not drawn) | 0.739% |
| CCC1c2cccn2CCN1C(=O)c1cc(OC)nc(OC)n1 (stereo not drawn) | 15% |
| CCc1ncc2c(n1)CN(c1cc(N3CCN(C)CC3)nc(N)n1)C2 | 22.8% |
| CC(C)Cn1cncc1CNC(=O)c1cccc(Cn2cccn2)c1 | -3.12% |
| CCc1csc(CNC(=O)C(CC)n2cccn2)n1 (stereo not drawn) | -0.651% |
| CN(CCc1ccccn1)C(=O)C1Cc2ccccc2CN1C (stereo not drawn) | 1.47% |
| Cc1ccsc1-c1nccn1CCS(=O)(=O)N1CCCC1 | -3.67% |
| C[C@@H]1CN(Cc2ccncc2)C[C@]1(C)O | 1.6% |
| COC(=O)N1CCN(c2ncnc3nc(C)cc(C)c23)CC1 | -15.2% |
| Cc1noc(C)c1CN(C)c1nc(C2CCCC2)nc2c1cnn2C | 22.2% |
| Cc1cc(=O)[nH]c(SC(C)C(=O)N2CCCN(C3CCCC3)CC2)n1 (stereo not drawn) | -8.04% |
| Cc1cc2c(=O)n3c(nc2s1)CCN(C(=O)c1ccncc1)CC3 | 1.08% |
| Cc1nc(CN2CCCC(NCc3ccc4c(c3)CCO4)C2)no1 (stereo not drawn) | -3.61% |
| CCc1nc(C2CCCN2Cc2ccno2)no1 (stereo not drawn) | 2.52% |
| c1ccc(Cc2noc(CN3CCc4cncnc4C3)n2)cc1 | -5.91% |
| COc1cc(CCC(=O)NC(C)C)ccc1OCC(F)(F)F | -4.24% |

| Compound | cytotoxicity at 10 µM |
| --- | --- |
| CCCc1nc(C)c(C(=O)NCCNc2ncccn2)s1 | -7.22% |
| Cn1ncc2c(=O)[nH]c(CN3CCCC3CC(C)(C)C)nc21 (stereo not drawn) | -1.09% |
| Cn1ncc2c(=O)[nH]c(CN3CCCC3CCc3ccccc3)nc21 (stereo not drawn) | -8.21% |
| Cc1cccc(-c2nc(CNC3CCc4nc(C)nn4C3)no2)c1 (stereo not drawn) | -4.3% |
| COc1ccccc1COCC(O)CN1CC(n2cccn2)C1 (stereo not drawn) | -6.25% |
| O=C(CCc1ccco1)N1CCCN(Cc2cscn2)CC1 | 3.28% |
| CC(C)N1CCN(C(=O)C(C)n2cncn2)CC1 (stereo not drawn) | 0.724% |
| CSc1ccc(CNC(=O)NCC(O)c2cccc(F)c2)cc1 (stereo not drawn) | -6.16% |
| Cc1cnc(C(=O)NCc2ccc3c(c2)CCCN3C)cn1 | -4.92% |
| Cc1nnc(N2C[C@H](OCc3ccncc3)[C@H]3OCCC[C@H]32)s1 | 13.6% |
| NC(=O)CN1CC(c2nc(C3CC3)no2)C1 | 5.62% |
| O=C(C[C@@H]1COC[C@H]2CN(Cc3ccncc3)C[C@@H]12)N1CCOCC1 | 6.59% |
| C[C@H]1CN(Cc2cccc(F)c2)C[C@@]12CCN(CC(=O)N(C)C)C2=O | -7.13% |
| Cn1nnc2c1CCN(C(=O)C1CCC1)C2COCCN1CCCC1 (stereo not drawn) | 11% |
| CC[C@H]1N(CC2CCC2)CCC[C@]12CCC(=O)N2Cc1ccncc1 | -0.508% |
| CCOCC1CN(C(=O)CS(C)(=O)=O)Cc2cnn(C)c21 (stereo not drawn) | -6.63% |
| N#Cc1cccc(N2CC3(CCN(C(=O)c4cccnc4)C3)CC2=O)c1 (stereo not drawn) | 0.925% |
| Cc1noc(C)c1CN1CCO[C@H]2CN(CC3CC3)C[C@H]21 | -4.25% |
| COCC1CC2(CCN(S(=O)(=O)C3CC3)CC2)CN1c1ncccn1 (stereo not drawn) | -2.01% |
| CO[C@@H]1CCN(C(=O)Cc2cccc(F)c2)[C@H]1Cc1cccnc1 | -4.89% |
| CC(=O)N1CCN(Cc2ccco2)CC2(CC(=O)N(C)C2)C1 (stereo not drawn) | -3.81% |
